# Sampled rows, rich in hits. Any-hit rate of the full collection: about 2%.
# CAL PDZ FP-1 = inhibitors of human CAL PDZ peptide binding; Q9HD26; inhibition, % at 24.9 µM; 300,000 tested, 0.92% active; AID 602252; purified CAL PDZ, TMR-peptide fluorescence polarization, 1 h;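 active = mean inhibition of at least 30% with at least half of replicates also reaching 30%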;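 note: 0% = DMSO neutral control and 100% = excess unlabeled competitor peptide PRC23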
# dFosB act = enhances mouse delta FosB homodimer DNA binding; purified delta FosB, TAMRA-CDK5 oligo fluorescence polarization; percent of positive-control signal above neutral wells; activation, % at 25 µM; 340,000 tested, 0.99% active; AID 493131;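 active = mean activation above about 17%, with every replicate also reaching it, limit read from the data, passing the limit was not always enough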
# Target sequence (P13346 whole entry, looked up): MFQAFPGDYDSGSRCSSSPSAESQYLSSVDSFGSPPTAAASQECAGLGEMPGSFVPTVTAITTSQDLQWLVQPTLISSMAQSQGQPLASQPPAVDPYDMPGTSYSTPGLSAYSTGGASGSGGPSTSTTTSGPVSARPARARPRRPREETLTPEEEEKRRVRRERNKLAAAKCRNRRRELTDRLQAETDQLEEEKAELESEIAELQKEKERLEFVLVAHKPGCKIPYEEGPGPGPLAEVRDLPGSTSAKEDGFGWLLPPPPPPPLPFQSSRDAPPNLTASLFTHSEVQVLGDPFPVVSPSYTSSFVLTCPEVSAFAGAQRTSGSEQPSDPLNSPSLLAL
# CAL PDZ FP-2 = human CAL PDZ-peptide interaction inhibition | Q9HD26 | purified CAL PDZ, TMR-peptide fluorescence polarization, 1 h | inhibition, % at 20 µM | 330,000 tested, 0.02% active | AID 504414;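 active = highest replicate inhibition of at least 40%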;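 note: plate controls were DMSO neutral control wells for no effect and unlabeled competitor peptide control wells for full effect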
#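 material = purified tagged CAL PDZ domain construct (CerCALP) | buffer or medium = sodium phosphate/NaCl buffer pH 7.4 with TCEP, IgG, Thesit | reagent = TMR-labelled reporter peptide T*-PRC34 bound in PDZ groove | incubation = 1 h room-temperature incubation prior to read | measured by = fluorescence polarization (mP) | evaluation = percent inhibition from loss of millipolarization | control set = unlabelled peptide and DMSO controls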
# NTR1 agonist = NTR1 (human) agonism. activation, % at 20 µM. 330,000 tested, 0.17% active. P30989. NTR1-U2OS beta-arrestin-GFP spot imaging, agonist mode;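 active = activation at or above 40% of the spot to cytoplasm intensity ratio, with at least 20 cells analyzed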;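 note: 0% = DMSO without peptide and 100% = 100 nM NTR1 peptide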
# PKA-R2B act = activates the human PKA-R2B holoenzyme complex; activation, % at 11.4 µM; P22694+P31323; PKA-R2B holoenzyme dissociation, Cy5-IP20 fluorescence polarization; R2B truncated from residue 108, S112A mutant; 0% DMSO only, 100% 113 µM cGMP; 340,000 tested, 0.079% active;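 active = activation above a cutoff set at the mean over all compounds plus 3 SD, cut at about 18% in these data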;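 note: higher means more holoenzyme dissociation and a rise in polarization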
# PKA-R1A act = activators of PKA-R1A complex; P00514+P68181; PKA-R1A dissociation, Cy5-IP20 fluorescence polarization; scaled: DMSO 0%, 113 µM cGMP 100%; activation, % at 11.4 µM; 340,000 tested, 0.083% active;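 active = percent activation above the mean of all tested compounds plus 3 SD, cut at about 19% in these data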;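 note: higher means more PKAc released from R1A so a rise in polarization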
# R1A FP artifact = fluorescence polarization artifact in PKA-R1A activator counter-screen | Cy5-IP20 peptide alone, fluorescence polarization artifact counterscreen | shares compounds with PKA-R1A act | activation, % at 11.4 µM | 280 tested, 7% active | AID 504799;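 active = mean activation over triplicate runs exceeds the adjusted cutoff derived for the parent primary screen, cut at about 19% in these data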;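 note: no PKA protein present so any polarization rise reflects compound interference; 0% = tracer peptide mix alone and 100% = mix with added PKA catalytic subunit; higher means stronger polarization artifact and likely false positive in parent screen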
# PKA-R1A act conf = confirmation of PKA-R1A complex activators; 280 tested, 9% active; activation, % at 11.4 µM; Cy5-IP20 fluorescence polarization, PKA-R1A holoenzyme dissociation; shares compounds with PKA-R1A act;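 active = mean activation over replicate wells exceeds the adjusted hit threshold taken from the earlier primary screen, cut at about 20% in these data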;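 note: 0% = holoenzyme mix with DMSO only and 100% = cGMP-activated control wells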
# An asterisk follows results filed as active; . = no result given.
SMILES,CAL PDZ FP-1,dFosB act,CAL PDZ FP-2,NTR1 agonist,PKA-R2B act,PKA-R1A act,R1A FP artifact,PKA-R1A act conf
Cc1cc(C)cc(-c2nnc(SCC(=O)NCC3CCCO3)o2)c1 (centres undefined),.,-9,0,.,-9,-10,.,.
CC[N+](CC)(CC)CCOc1ccc(/C=C/c2ccccc2)cc1,-1,5,-1,-1,0,8,.,.
COc1ccc(C(=O)NC(=S)NCc2ccc(-c3nc4ccccc4o3)cc2)cc1OC,-4,-2,-2,12,9,6,.,.
CCCC1=NN(c2ccc([N+](=O)[O-])cc2)C(=O)/C1=C/N(C)C,-2,3,-1,1,2,19*,2,0
COc1cc(SC)ccc1C(=O)OCC(=O)NC1CCCCC1,-6,3,-1,1,-17,-1,.,.
CCC(=O)c1cc(Br)ccc1OCC(=O)N1CCN(S(=O)(=O)c2ccccc2)CC1,3,-9,-2,.,0,-3,.,.
C[C@H](CO)N1C[C@H](C)[C@H](CN(C)S(=O)(=O)c2cccs2)Oc2ncc(-c3cc4ccccc4o3)cc2C1=O,.,.,.,.,0,-14,.,.
CCC(=O)Nc1ccc(C(=O)NNC(=O)COc2cccc(C)c2)cc1,-2,4,-2,1,4,20*,2,-3
O=C(/C=C/c1ccccc1)Nc1cccc(C(=O)NC2CC2)c1,-1,-17,-2,.,1,19*,3,5
O=C1/C(=C/c2cccnc2)SC(=S)N1CC1CCCO1 (centres undefined),4,-5,-6,2,-5,25*,0,0
CSCC[C@H](NC(=O)c1nn(C)c(=O)c2ccccc12)c1nc2ccccc2[nH]1,-2,-10,-4,0,-5,20*,-1,0
Cc1ccc(NC(=O)COc2ccccc2C(=O)Nc2ccccc2)cc1Cl,1,-3,-2,23,-3,-1,.,.
CC1CC(C)CN(S(=O)(=O)N2CCCC(C(=O)NC(C)c3ccccc3)C2)C1 (centres undefined),-4,-1,-1,1,1,-9,.,.
CN(C)c1ccc(C(=O)NCCCSc2ccccc2)cc1,3,-9,-1,0,7,20*,-4,1
CC(=O)Nc1ccc(S(=O)(=O)N2CCc3cc4c(cc3C2C)OCCCO4)cc1 (centres undefined),3,-2,0,0,13,21*,2,0
CCOC(=O)N1CCN(C(=O)COC(=O)CN(C)S(=O)(=O)c2ccc(NC(C)=O)cc2)CC1,-1,-10,-3,0,-2,2,.,.
COc1ccccc1-c1cc(C(=O)Nc2cccnc2)no1,-2,-19,-4,.,-11,19*,1,-1
COc1ccc(-c2cc3cc(OC)c(OC)cc3c(C)n2)cc1C,-3,-20,-3,8,-2,0,.,.
O=C(Nc1ccc(Br)cc1)c1ccccc1Br,-1,-4,-2,1,-7,-15,.,.
Cc1cnc(CNC(=O)c2ccc(OC3CCN(C(=O)C4CC4)CC3)cc2)cn1,1,-6,-1,0,12,2,.,.
CCCS(=O)(=O)c1ccc(COC(=O)c2ccc(NC(C)=O)cc2)cc1,.,-20,-1,1,3,22*,0,7
NNC(=O)C1c2ccccc2Oc2ccccc21,0,-5,-2,0,-6,0,.,.
Cc1nc(-c2ccccc2)sc1C1(C)CC(c2ccc(OC(F)(F)F)cc2)=NO1 (centres undefined),4,-1,0,-4,4,19*,0,-2
Cc1[nH]c(=O)[nH]c(=O)c1S(=O)(=O)Nc1ccc(S(N)(=O)=O)cc1,.,0,-1,0,4,20*,0,5
CCOC(=O)c1c(C)[nH]c(C)c1C(=O)COC(=O)c1cccc(C)c1O,2,-3,-2,8,-14,1,.,.
SMILES,CAL PDZ FP-1,dFosB act,CAL PDZ FP-2,NTR1 agonist,PKA-R2B act,PKA-R1A act,R1A FP artifact,PKA-R1A act conf
COC(=O)[C@]1(Cc2ccccc2)N[C@H](CN(C)C(=O)c2ccc(C)cc2)[C@@H]2C(=O)N(Cc3ccccc3)C(=O)[C@@H]21,-2,-12,0,1,-9,-7,.,.
COc1ccccc1CCNC(=O)C(=O)c1cn(CC(=O)N2CCOCC2)c2ccccc12,1,-5,-2,1,2,19*,-2,-1
CCC(C)(C)n1nnnc1C(c1cc2cccc(C)c2[nH]c1=O)N1CCN(C(=O)c2ccco2)CC1 (centres undefined),1,0,0,1,2,19*,4,2
COc1ccc(N2C(=O)CSC2c2ccc([N+](=O)[O-])cc2)cc1 (centres undefined),-3,-10,1,-1,1,20*,0,1
NC(=O)C1CCN(C(=O)C(=O)c2cn(CC(=O)N3CCCC3)c3ccccc23)CC1,-2,-12,-3,-1,1,20*,1,-2
O=C(COc1ccc([N+](=O)[O-])cc1)NNC(=O)Nc1ccccc1F,4,11,0,-1,-6,-11,.,.
Cc1ccc(S(=O)(=O)NCCn2cnc([N+](=O)[O-])n2)cc1,3,-9,1,0,-2,21*,5,1
Cc1ccc(C(C(=O)NC2CCCC2)N(C(=O)c2csnn2)c2ccccc2)o1 (centres undefined),0,-2,-3,4,-7,20*,5,5
Cc1nc(-c2ccc(Cl)cc2)sc1C1(C)CC(c2ccc(OC(F)(F)F)cc2)=NO1 (centres undefined),0,4,0,-5,3,-4,.,.
CC(C)Oc1cccc(C(=O)NC(=S)Nc2ccccc2N2CCOCC2)c1,0,-3,0,9,-3,19*,-4,-3
Cc1c(Br)cc(C(=O)NC2CCCCC2)c(C)c1C,8,3,0,-3,7,23*,7,3
CCN(Cc1ccccc1)C(=O)c1nn(-c2ccc(OC)cc2)c(=O)c2c1c1ccccc1n2C,-24,-5,-2,13,-19,5,.,.
CC1CC(N(C(=O)c2ccco2)c2ccccc2)c2ccccc2N1C(=O)c1ccco1 (centres undefined),-2,-10,-4,1,0,19*,0,2
CCCCCCCn1c(C)nnc1-c1cnn(C)c1N,3,-10,-1,-1,-2,20*,0,-1
O=C(COc1ccccc1[N+](=O)[O-])N1CCCc2ccccc21,-4,-6,0,1,0,3,.,.
CC(=O)c1ccc(NC(=O)CSc2nc3nc(C)cc(C)n3n2)cc1,.,-10,0,-1,2,19*,0,1
CCN1CCN(Cc2ccc(NC(=O)c3ccc(C)c(NC(=O)c4ccno4)c3)cc2C(F)(F)F)CC1,-10,-17,-2,-1,-5,-9,.,.

# Screens from PubChem BioAssay.
